Primed or numbered codes have the meaning given here. No end group written: not given here. *: point of attachment. IASA″ = iodo-4-azidosalicylic acid, on the N-terminus in place of PbCS S-252; Benzoyl(4-N3) = [N-]=[N+]=Nc1ccc(C(=O)*)cc1; IASA = iodo-4-azidosalicylic acid

The values below come from article PMC2196149 (The Journal of Experimental Medicine, 1997).

Test [1] deals with S14 CTL. The experiment in a line: inhibition of recognition of photocross-linked IASA-YIPSAEK. In kind it is cell-based, mice. Conditions: P815 cells photocross-linked with suboptimal IASA-YIPSAEK(ABA)I (Fig. 5 B).
The test system of test [2] is seven IASA-YIPSAEK(ABA)I-specific CTL clones. The experiment in a line: 51Cr release cytolytic assay, P815 targets, seven CTL clones. It is filed as cell-based, mice. To be noted: clones S1, S4, S14, S15, S17, S18, T1; 51Cr-labeled P815 targets; wt = 1 (Fig. 3 A).
In test [3] the test system is TCR on CTL T1. Kind of test: TCR-ligand dissociation, clone T1. In kind it is binding, mice. Conditions: preliminary, unpublished results.
Test [4] relates to TCR on CTL S17. The experiment in a line: TCR-ligand dissociation, clone S17. It is filed as binding, mice. To be noted: preliminary, unpublished results.
For test [5], the system named is S15 CTL. The experiment in a line: 51Cr release cytolytic assay, P815 targets, clone S15. In kind it is cell-based, mice. To be noted: 51Cr-labeled P815 targets; partial recognition. Summed up:
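Cloned CTL are tested on 51Cr-labeled P815 mastocytoma targets (DMEM, 5% FCS, 10 mM Hepes), 2 × 10^3/well, with threefold dilutions of peptide derivative. CTL (6 × 10^3/well) added after 15 min; 4 h at 37°C. Supernatant 51Cr measured. Specific lysis = 100 × (experimental − spontaneous)/(total − spontaneous release).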

In test [6] the test system is S15 CTL / A20 cells. Kind of test: 51Cr release cytolytic assay, A20 targets, clone S15. It is filed as cell-based, mice. To be noted: 51Cr-labeled A20 cells, E/T 3:1, 8 h; representative experiment (Fig. 4 A). In short, it runs like this:
(§1)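 Murine H-2Kd-restricted CTL clone specific for a photoreactive derivative of a Plasmodium berghei circumsporozoite 252–260 peptide. Targets are 51Cr-labeled A20 B lymphoma cells or their Fas-lacking variant, 2 × 10^3/well, in threefold dilutions of peptide derivative in DMEM + 5% FCS + 10 mM Hepes. CTL (6 × 10^3/well) added after 15 min; 8 h at 37°C. Supernatant 51Cr counted. Specific lysis = 100 × (experimental − spontaneous)/(total − spontaneous).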

Test [7] concerns S15 CTL / A20 Fas^− cells. The experiment in a line: 51Cr release cytolytic assay, A20 Fas^− targets, clone S15. It is filed as cell-based, mice. Conditions: 51Cr-labeled A20 Fas^− cells, E/T 3:1, 8 h; representative experiment (Fig. 4 B). Summed up:
as §1

In test [8] the test system is TCR on CTL S4. Kind of test: TCR-ligand dissociation, clone S4. To be noted: preliminary, unpublished results. In kind it is binding, mice.

As to “P255L ({IASA}-YILSAEK(Benzoyl(4-N3))I; not fully specified)”, in test [1], the “concentration required for maximal inhibition relative to K259(BA), S14 CTL” value was approximately 10 fold.

As to “P255A ({IASA}-YIASAEK(Benzoyl(4-N3))I; not fully specified)”, the “normalized relative antigenic activities over seven CTL clones” value (“normalized relative antigenic activities” for short) in test [2] is on record as 0.1 to 6. The “dissociation of ligand from TCR compared with wild-type ligand” value in test [3] was “faster”.

Regarding “P255S ({IASA}-YISSAEK(Benzoyl(4-N3))I; not fully specified)”, in test [4], the “dissociation of ligand from TCR compared with wild-type ligand” value is reported as “considerably slower”.

In the case of IASA-YIPSAEK(ASA)I [K259(ASA)], the “plateau of specific lysis, S15 CTL” value in test [5] is reported as not above 30%. Moreover, the “normalized relative antigenic activities” value in test [2] was “efficiently recognized by all clones, except by clone S15”. Besides, the “specific lysis at half-maximum, A20 cells, S15 CTL” value in test [6] is on record as 13%. Further, the “concentration for half-maximal lysis of A20 Fas^− cells by S15 CTL” value in test [7] was “not detectably lysed”.

On to E258A ({IASA}-YIPSAAK(Benzoyl(4-N3))I), for which, in test [8], the “dissociation of ligand from TCR compared with wild-type ligand” value is recorded as “considerably slower”.

In the case of S256A ({IASA″}-YIPAAEK(Benzoyl(4-N3))I), in test [2], the “normalized relative antigenic activities” value fell in the range of 0.1 to 6. Further, the “dissociation of ligand from TCR compared with wild-type ligand” value in test [4] was “faster”.

On to I254A ({IASA}-YAPSAEK(Benzoyl(4-N3))I), for which the “normalized relative antigenic activities” value in test [2] fell in the range of 0.1 to 6.

As for IASA-YIPSAEK(IASA)I, the “plateau of specific lysis, S15 CTL” value in test [5] is reported as “even lower plateau of lysis”.
